In ChEMBL document CHEMBL4020827, “Targeting Multiple Effector Pathways in Pancreatic Ductal Adenocarcinoma with a G-Quadruplex-Binding Small Molecule” (J Med Chem, 2018):

What was measured:
PANC-1 [1] = test: Effect on PRKCZ gene expression in human PANC1 cells at 400 nM after 6 hrs by RNA sequence analysis relative to control; format: functional
How it was run: (§1)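 RNA-seq: cells seeded overnight in 60 mm plates (PANC-1 0.35 x 10^6, MIA PaCa-2 1.5 x 10^6 cells/well), then exposed to 400 nM compound for 6 or 24 h against untreated controls. Cell lines mycoplasma-free by RNA-capture ELISA and STR-profiled. Differentially expressed genes called at FDR < 0.1.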

MIA PaCa-2 [2] = test: Antitumor activity against human MIAPaCa2 cells xenografted in CD-1 nude mouse assessed as change in tumor volume at 15 mg/kg, iv administered twice weekly for 4 weeks measured on day 29 relative to control; format: functional
How it was run: (§2)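 Female CD-1 nude mice (2-3 months, 20−25 g) given 5 x 10^6 MIA PaCa-2 cells subcutaneously in right flank with Matrigel; dosing began once tumors were established (approx. 13 days, mean 0.05 cm3). Eight mice/group, IV in saline twice weekly for 28 days (8 doses) against a saline group. Tumors measured by calliper (length × width × height × π/6), with body weight. Student's t test.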

A549 = test: Growth inhibition of human A549 cells after 96 hrs by SRB assay; format: functional, cell-based; details: A549, 96 h
How it was run: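 Cell lines kept at 37 °C, 5% CO2 in medium with 10% FBS and 2 mM L-glutamine. Compound dissolved in water, filter-sterilised, 10 mM stock diluted into media. Growth read by 96 h sulforhodamine B assay, absorbance at 540 nm. IC50 taken from mean absorbance per concentration as % of untreated wells, >3 individual determinations with standard deviations.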

MIA PaCa-2 [3] = test: Effect on PIK3R3 gene expression in human MIAPaCa2 cells at 400 nM after 24 hrs by RNA sequence analysis relative to control; format: functional
PANC-1 [4] = test: Effect on TEAD2 gene expression in human PANC1 cells at 400 nM after 24 hrs by RNA sequence analysis relative to control; format: functional; how it was run: as §1
MIA PaCa-2 [5] = test: Antitumor activity against human MIAPaCa2 cells xenografted in CD-1 nude mouse assessed as change in tumor volume at 15 mg/kg, iv administered twice weekly for 4 weeks measured on day 62 relative to control; format: functional; how it was run: as §2
PANC-1 [6] = test: Effect on PFKL gene expression in human PANC1 cells at 400 nM after 6 hrs by RNA sequence analysis relative to control; format: functional
PANC-1 [7] = test: Effect on CBFA2T3 gene expression in human PANC1 cells at 400 nM after 6 hrs by RNA sequence analysis relative to control; format: functional
How it was run: (§3)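 PANC-1 (0.35 x 10^6) or MIA PaCa-2 (1.5 x 10^6) cells seeded overnight in 60 mm plates, then exposed to 400 nM compound for 6 or 24 h; untreated cells as controls. Cells were mycoplasma-free and STR-certified. Differential expression by RNA-seq, called at FDR < 0.1.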

MIA PaCa-2 [8] = test: Effect on CBFA2T3 gene expression in human MIAPaCa2 cells at 400 nM after 24 hrs by RNA sequence analysis relative to control; format: functional; how it was run: as §3
MIA PaCa-2 [9] = test: Effect on TP73 gene expression in human MIAPaCa2 cells at 400 nM after 24 hrs by RNA sequence analysis relative to control; format: functional; how it was run: as §1
PANC-1 [10] = test: Effect on PARD6A gene expression in human PANC1 cells at 400 nM after 6 hrs by RNA sequence analysis relative to control; format: functional
[11] = Binding affinity to 5'-FAM/3'-TAMRA labeled HSP90B promoter G-quadruplex DNA (unknown origin) assessed as change in melting temperature at 1 uM by FRET assay
How it was run: (§4)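 FRET melting with FAM/TAMRA dual-labelled oligonucleotides at 400 nM, annealed at 95 °C for 10 min in 60 mM potassium cacodylate pH 7.4 and slowly cooled. Ligand final 1 μM; solution contains 50 mM K+. Fluorescence read every 0.5 °C over 30–100 °C with 30 s hold, excitation 450–495 nm and emission 515–545 nm. ΔTm from curve fitting, triplicate measurements.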

Mus musculus = test: Nephrotoxicity in CD-1 nude mouse xenografted with human MIAPaCa2 cells at 15 mg/kg, iv administered twice weekly for 4 weeks by hematoxylin and eosin staining based assay; format: toxicity, organism-based; details: in vivo, 672 h
PANC-1 [12] = test: Effect on AKT1 gene expression in human PANC1 cells at 400 nM after 24 hrs by RNA sequence analysis relative to control; format: functional; how it was run: as §3
MIA PaCa-2 [13] = test: Effect on CTBP1 gene expression in human MIAPaCa2 cells at 400 nM after 24 hrs by RNA sequence analysis relative to control; format: functional; how it was run: as §3
MIA PaCa-2 [14] = test: Effect on CBFA2T3 gene expression in human MIAPaCa2 cells at 400 nM after 6 hrs by RNA sequence analysis relative to control; format: functional; how it was run: as §3
MIA PaCa-2 [15] = test: Effect on FASN gene expression in human MIAPaCa2 cells at 400 nM after 6 hrs by RNA sequence analysis relative to control; format: functional; how it was run: as §3
MIA PaCa-2 [16] = test: Effect on IGF2 gene expression in human MIAPaCa2 cells at 400 nM after 24 hrs by RNA sequence analysis relative to control; format: functional; how it was run: as §3
[17] = Binding affinity to 5'-FAM/3'-TAMRA labeled T-loop duplex DNA (unknown origin) assessed as change in melting temperature at 1 uM by FRET assay; how it was run: as §4
[18] = Selectivity index, ratio of IC50 for human WI38 cells to IC50 for human MIAPaCa2 cells; format: functional
How it was run: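 SRB growth-inhibition assay over 96 h with compounds dissolved in water; cells grown in 10 % FBS at 37 °C, 5% CO2. Absorbance at 540 nm as a percentage of untreated wells gives the IC50. Values are averages of >3 determinations, with the ratio taken as WI-38 IC50 over MIA PaCa-2 IC50.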

MIA PaCa-2 [19] = test: Effect on PRDM16 gene expression in human MIAPaCa2 cells at 400 nM after 6 hrs by RNA sequence analysis relative to control; format: functional
PANC-1 [20] = test: Effect on MAPK11 gene expression in human PANC1 cells at 400 nM after 6 hrs by RNA sequence analysis relative to control; format: functional
PANC-1 [21] = test: Effect on TP73 gene expression in human PANC1 cells at 400 nM after 6 hrs by RNA sequence analysis relative to control; format: functional; how it was run: as §1
Homo sapiens = organism: Homo sapiens; test: Binding affinity to 5'-FAM/3'-TAMRA labeled human telomeric F21T G-quadruplex DNA assessed as change in melting temperature at 1 uM by FRET assay; how it was run: as §4
MIA PaCa-2 [22] = test: Effect on IQSEC1 gene expression in human MIAPaCa2 cells at 400 nM after 24 hrs by RNA sequence analysis relative to control; format: functional; how it was run: as §3
MIA PaCa-2 [23] = test: Effect on mLST8 gene expression in human MIAPaCa2 cells at 400 nM after 6 hrs by RNA sequence analysis relative to control; format: functional; how it was run: as §1
MIA PaCa-2 [24] = test: Effect on SHC2 gene expression in human MIAPaCa2 cells at 400 nM after 24 hrs by RNA sequence analysis relative to control; format: functional; how it was run: as §1

O=C1c2ccc3c4c(c(NCCN5CCCC5)cc(c24)C(=O)N1CCCN1CCOCC1)C(=O)N(CCCN1CCOCC1)C3=O
log2FC (PANC-1 [1]): -1.44 | Activity (MIA PaCa-2 [2]): -73.3% | IC50 (A549): 24 nM | log2FC (MIA PaCa-2 [3]): -1.47 | log2FC (PANC-1 [4]): 0.21 | Activity (MIA PaCa-2 [5]): -85% | log2FC (PANC-1 [6]): -0.21 | log2FC (PANC-1 [7]): -2.18 | log2FC (MIA PaCa-2 [8]): -2.86 | log2FC (MIA PaCa-2 [9]): -1.19 | log2FC (PANC-1 [10]): -0.63 | ΔTm [11]: 12.7 °C | Activity (Mus musculus): Non-Toxic | log2FC (PANC-1 [12]): -1.04 | log2FC (MIA PaCa-2 [13]): -1.17 | log2FC (MIA PaCa-2 [14]): -2.74 | log2FC (MIA PaCa-2 [15]): -0.06 | log2FC (MIA PaCa-2 [16]): 0.72 | ΔTm [17]: 0.6 °C | Ratio IC50 [18]: 170 | log2FC (MIA PaCa-2 [19]): -2.73 | log2FC (PANC-1 [20]): -0.38 | log2FC (PANC-1 [21]): -1.44 | ΔTm (Homo sapiens): 11.8 °C | log2FC (MIA PaCa-2 [22]): -0.53 | log2FC (MIA PaCa-2 [23]): -0.76 | log2FC (MIA PaCa-2 [24]): -1.96
